In ChEMBL document CHEMBL3286131, “Design, synthesis and systematic evaluation of cytotoxic 3-heteroarylisoquinolinamines as topoisomerases inhibitors” (Eur J Med Chem, 2014):
Several values for one entry are separate records, joined by “and”; a condition that tells them apart may be missing. Equal entries are not always repeated. One block for each compound: values may come before it.

Assays:
HeLa [1] = assay: Cell cycle arrest in human HeLa cells assessed as accumulation at sub-G0/G1 phase at 25 uM after 24 hrs using […] by flow cytometry analysis relative to control; type: functional
In short: (§1)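 HeLa cells exposed to graded compound concentrations for 24 h, harvested by centrifugation, PBS-washed twice, fixed overnight on ice in 70% ethanol. Stained with 10 μg/mL propidium iodide plus 0.5 mg/mL RNase and 0.1% Triton X-100 in PBS, 30 min at 37 °C in the dark. Flow cytometry gates: sub-G0/G1, G0/G1, S, G2/M.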

HeLa [2] = assay: Cell cycle arrest in human HeLa cells assessed as accumulation at G0/G1 phase phase at 10 uM after 24 hrs using ethidium bromide staining by flow cytometry analysis relative to control; type: functional; conditions: in the assay text read “propidium iodide staining” for “ethidium bromide staining”; in short: as §1
HeLa [3] = assay: Cell cycle arrest in human HeLa cells assessed as accumulation at S phase phase at 25 uM after 24 hrs using […] by flow cytometry analysis relative to control; type: functional; in short: as §1
HeLa [4] = assay: Cell cycle arrest in human HeLa cells assessed as accumulation at G0/G1 phase phase at 50 uM after 24 hrs using […] by flow cytometry analysis relative to control; type: functional; in short: as §1
HeLa [5] = assay: Cell cycle arrest in human HeLa cells assessed as accumulation at sub-G0/G1 phase at 10 uM after 24 hrs using ethidium bromide staining by flow cytometry analysis relative to control; type: functional; conditions: in the assay text read “propidium iodide staining” for “ethidium bromide staining”; in short: as §1
HeLa [6] = assay: Cell cycle arrest in human HeLa cells assessed as accumulation at sub-G0/G1 phase at 50 uM after 24 hrs using […] by flow cytometry analysis relative to control; type: functional; in short: as §1
[7] = Cytotoxicity against human MCF10A cells after 2 days; type: cell-based, MCF-10A
In short: (§2)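 Cells seeded at 2-4 × 10^4 per well in medium with 10% FBS and incubated overnight at 37 °C, 5% CO2. Graded compound concentrations added on day 2. CCK-8 reagent added on day 4 for a further 4 h, absorbance read at 450 nm. IC50 from a four-parameter logistic fit; mean ± S.D. of three experiments run in triplicate.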

HeLa [8] = assay: Cell cycle arrest in human HeLa cells assessed as accumulation at G2/M phase phase at 5 uM after 24 hrs using ethidium bromide staining by flow cytometry analysis relative to control; type: functional; conditions: in the assay text read “propidium iodide staining” for “ethidium bromide staining”; in short: as §1
HeLa [9] = assay: Cell cycle arrest in human HeLa cells assessed as accumulation at G0/G1 phase phase at 5 uM after 24 hrs using ethidium bromide staining by flow cytometry analysis relative to control; type: functional; conditions: in the assay text read “propidium iodide staining” for “ethidium bromide staining”; in short: as §1
HeLa [10] = assay: Cell cycle arrest in human HeLa cells assessed as accumulation at S phase phase at 50 uM after 24 hrs using […] by flow cytometry analysis relative to control; type: functional; in short: as §1
HeLa [11] = assay: Cell cycle arrest in human HeLa cells assessed as accumulation at G2/M phase phase at 10 uM after 24 hrs using ethidium bromide staining by flow cytometry analysis relative to control; type: functional; conditions: in the assay text read “propidium iodide staining” for “ethidium bromide staining”; in short: as §1
T47D = assay: Cytotoxicity against human T47D cells after 2 days; type: functional, cell-based; in short: as §2
HeLa [12] = assay: Cell cycle arrest in human HeLa cells assessed as accumulation at S phase phase at 5 uM after 24 hrs using ethidium bromide staining by flow cytometry analysis relative to control; type: functional; conditions: in the assay text read “propidium iodide staining” for “ethidium bromide staining”; in short: as §1
DU-145 = assay: Cytotoxicity against human DU145 cells after 2 days; type: functional, cell-based; in short: as §2
HeLa [13] = assay: Cell cycle arrest in human HeLa cells assessed as accumulation at S phase phase at 10 uM after 24 hrs using ethidium bromide staining by flow cytometry analysis relative to control; type: functional; conditions: in the assay text read “propidium iodide staining” for “ethidium bromide staining”; in short: as §1
HeLa [14] = assay: Cell cycle arrest in human HeLa cells assessed as accumulation at G2/M phase phase at 50 uM after 24 hrs using […] by flow cytometry analysis relative to control; type: functional; in short: as §1
HeLa [15] = assay: Cell cycle arrest in human HeLa cells assessed as accumulation at G2/M phase phase at 25 uM after 24 hrs using […] by flow cytometry analysis relative to control; type: functional; in short: as §1
HeLa [16] = assay: Cell cycle arrest in human HeLa cells assessed as accumulation at G0/G1 phase phase at 25 uM after 24 hrs using […] by flow cytometry analysis relative to control; type: functional; in short: as §1
[17] = Cytotoxicity against human HCT15 cells after 2 days; type: functional, cell-based, HCT-15; in short: as §2
[18] = target: DNA topoisomerase 2-alpha (Homo sapiens) (UniProt P11388); assay: Inhibition of human DNA topoisomerase-2a-mediated relaxation of supercoiled DNA pBR322 at 100 uM after 4 hrs using ethidium bromide staining by agarose gel electrophoresis analysis
In short: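 Supercoiled pBR322 (200 ng) incubated with human topo IIα (1 unit) ± compound for 30 min at 30 °C. Buffer: 10 mM Tris-HCl pH 7.9, 50 mM NaCl, 50 mM KCl, 5 mM MgCl2, 1 mM EDTA, 1 mM ATP, BSA. Stopped with EDTA. 1% agarose gel run at 25 V for 4 h in TAE, ethidium bromide stain, supercoiled DNA quantified by UV imaging.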

[19] = target: T1, DNA topoisomerase 1 (Homo sapiens) (UniProt P11387); assay: Inhibition of recombinant human DNA topoisomerase-1-mediated relaxation of supercoiled DNA pBR322 at 100 uM after 7 hrs using ethidium bromide staining by agarose gel electrophoresis analysis
T1 sequence (whole entry): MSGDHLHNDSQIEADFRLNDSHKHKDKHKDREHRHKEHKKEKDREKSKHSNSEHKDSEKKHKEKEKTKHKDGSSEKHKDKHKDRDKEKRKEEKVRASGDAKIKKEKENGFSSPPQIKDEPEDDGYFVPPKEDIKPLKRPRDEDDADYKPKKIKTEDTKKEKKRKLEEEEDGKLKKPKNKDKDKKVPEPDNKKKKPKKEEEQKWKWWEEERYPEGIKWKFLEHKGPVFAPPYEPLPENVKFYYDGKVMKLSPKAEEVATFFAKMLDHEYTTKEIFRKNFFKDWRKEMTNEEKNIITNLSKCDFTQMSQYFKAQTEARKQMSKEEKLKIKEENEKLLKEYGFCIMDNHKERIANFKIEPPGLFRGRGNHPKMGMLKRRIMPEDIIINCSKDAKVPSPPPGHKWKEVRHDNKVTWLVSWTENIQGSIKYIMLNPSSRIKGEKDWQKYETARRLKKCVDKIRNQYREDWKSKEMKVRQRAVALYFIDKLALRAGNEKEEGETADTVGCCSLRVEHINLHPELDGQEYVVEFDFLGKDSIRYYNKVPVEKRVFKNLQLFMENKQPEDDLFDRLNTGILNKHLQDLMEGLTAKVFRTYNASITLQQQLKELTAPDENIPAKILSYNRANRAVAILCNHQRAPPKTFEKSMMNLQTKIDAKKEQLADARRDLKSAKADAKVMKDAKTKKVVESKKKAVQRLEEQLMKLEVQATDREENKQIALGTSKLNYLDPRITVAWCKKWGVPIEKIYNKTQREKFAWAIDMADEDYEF
In short: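 pBR322 (100 ng) incubated with recombinant human topo I (0.4 units) ± compound for 30 min at 37 °C. Buffer: 10 mM Tris-HCl pH 7.9, 150 mM NaCl, 0.1% BSA, 1 mM spermidine, 5% glycerol. Quenched with sarcosyl stop solution. 1% agarose gel run at 15 V for 7 h in TAE, ethidium bromide stain, supercoiled DNA quantified under UV.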

Sequence of DNA topoisomerase 2-alpha (Homo sapiens) (P11388 whole entry): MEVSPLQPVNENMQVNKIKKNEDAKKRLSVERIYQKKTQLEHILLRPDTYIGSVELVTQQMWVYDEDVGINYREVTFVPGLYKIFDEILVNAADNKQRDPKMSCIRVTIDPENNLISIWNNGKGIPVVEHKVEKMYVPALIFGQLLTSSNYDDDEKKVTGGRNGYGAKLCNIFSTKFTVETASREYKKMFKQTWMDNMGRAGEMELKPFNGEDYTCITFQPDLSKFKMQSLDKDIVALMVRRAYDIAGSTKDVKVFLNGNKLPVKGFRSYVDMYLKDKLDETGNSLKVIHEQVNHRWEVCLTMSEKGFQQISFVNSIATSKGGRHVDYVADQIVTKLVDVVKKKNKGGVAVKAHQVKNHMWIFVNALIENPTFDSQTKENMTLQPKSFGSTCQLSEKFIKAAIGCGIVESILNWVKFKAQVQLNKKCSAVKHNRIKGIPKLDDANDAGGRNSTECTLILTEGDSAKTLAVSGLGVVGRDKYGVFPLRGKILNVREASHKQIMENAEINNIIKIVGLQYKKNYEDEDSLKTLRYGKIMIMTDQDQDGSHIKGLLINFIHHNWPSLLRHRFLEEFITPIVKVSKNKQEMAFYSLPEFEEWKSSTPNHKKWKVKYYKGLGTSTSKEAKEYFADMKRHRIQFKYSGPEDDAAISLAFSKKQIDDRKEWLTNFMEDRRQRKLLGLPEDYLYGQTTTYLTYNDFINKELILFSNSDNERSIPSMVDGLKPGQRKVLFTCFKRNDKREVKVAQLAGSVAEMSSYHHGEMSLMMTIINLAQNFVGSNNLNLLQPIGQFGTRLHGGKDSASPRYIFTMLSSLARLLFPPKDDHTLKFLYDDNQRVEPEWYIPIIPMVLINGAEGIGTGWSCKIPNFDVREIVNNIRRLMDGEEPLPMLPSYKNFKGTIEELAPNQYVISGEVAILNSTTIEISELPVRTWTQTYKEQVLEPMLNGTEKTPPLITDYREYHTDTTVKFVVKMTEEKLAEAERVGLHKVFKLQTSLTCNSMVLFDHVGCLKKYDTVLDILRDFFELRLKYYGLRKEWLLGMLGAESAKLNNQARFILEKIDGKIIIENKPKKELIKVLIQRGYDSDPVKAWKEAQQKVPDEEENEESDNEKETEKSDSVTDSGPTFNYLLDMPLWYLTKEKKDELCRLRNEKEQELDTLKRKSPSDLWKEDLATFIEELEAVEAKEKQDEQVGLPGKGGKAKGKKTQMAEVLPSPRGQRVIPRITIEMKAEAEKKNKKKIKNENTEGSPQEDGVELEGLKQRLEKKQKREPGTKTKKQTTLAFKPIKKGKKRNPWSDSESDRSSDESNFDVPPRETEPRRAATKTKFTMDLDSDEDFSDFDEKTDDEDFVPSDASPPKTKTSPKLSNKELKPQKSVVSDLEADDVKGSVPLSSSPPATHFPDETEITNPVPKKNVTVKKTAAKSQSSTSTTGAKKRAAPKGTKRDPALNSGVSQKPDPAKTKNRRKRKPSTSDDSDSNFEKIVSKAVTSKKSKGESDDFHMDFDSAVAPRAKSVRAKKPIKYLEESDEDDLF

Compound: Cc1ccc2c(N3CCNCC3)nc(-c3cccs3)cc2c1
Activity (HeLa [1]): 96%
Activity (HeLa [2]): 3.24%
Activity (HeLa [3]): 0.5%
Activity (HeLa [4]): 1.4%
Activity (HeLa [5]): 92.31%
Activity (HeLa [6]): 97.06%
IC50 ([7]; Homo sapiens, MCF-10A, 48 h): 7.25 µM
Activity (HeLa [8]): 11.58%
Activity (HeLa [9]): 62.69%
Activity (HeLa [10]): 0.35%
Activity (HeLa [11]): 0.23%
IC50 (T47D; t47d): 8.74 µM
Activity (HeLa [12]): 11.25%
IC50 (DU-145; Homo sapiens, DU-145, 48 h): 8.31 µM
Activity (HeLa [13]): 0.64%
Activity (HeLa [14]): 0.04%
Activity (HeLa [15]): 0.22%
Activity (HeLa [16]): 1.89%
IC50 ([17]; hct-15): 1.31 µM

Compound: COc1cccc2c1C(=O)c1c(O)c3c(c(O)c1C2=O)C[C@@](O)(C(=O)CO)C[C@@H]3O[C@H]1C[C@H](N)[C@H](O)[C@H](C)O1 [DOXORUBICIN]
IC50 ([7]; Homo sapiens, MCF-10A, 48 h): 0.93 µM
IC50 (T47D; Homo sapiens, T47D, 48 h): 0.84 µM
IC50 (DU-145; Homo sapiens, DU-145, 48 h): 4.88 µM

Compound: Cl.Nc1nc(-c2cccs2)cc2ccccc12
Activity (HeLa [1]): 5.22%
Activity (HeLa [2]): 64.43%
Activity (HeLa [3]): 13.82%
Activity (HeLa [4]): 52.6%
Activity (HeLa [5]): 6.6%
Activity (HeLa [6]): 6.54%
Activity (HeLa [8]): 16.08%
Activity (HeLa [9]): 63.67%
Activity (HeLa [10]): 10.09%
Activity (HeLa [11]): 13.67%
IC50 (T47D; t47d): 17.5 µM
Activity (HeLa [12]): 7.76%
Activity (HeLa [13]): 9.55%
Activity (HeLa [14]): 22.37%
Activity (HeLa [15]): 11.42%
Activity (HeLa [16]): 56.01%
IC50 ([17]; hct-15): 24.4 µM

Compound: Cc1ccc2c(N3CCCCC3)nc(-c3cccs3)cc2c1
IC50 ([7]; Homo sapiens, MCF-10A, 48 h): > 50 µM
IC50 (T47D; t47d): 2.56 µM
IC50 (DU-145; Homo sapiens, DU-145, 48 h): > 50 µM
IC50 ([17]; hct-15): 5.45 µM

Compound: COc1cc([C@@H]2c3cc4c(cc3[C@@H](O[C@@H]3O[C@@H]5CO[C@@H](C)O[C@H]5[C@H](O)[C@H]3O)[C@H]3COC(=O)[C@H]23)OCO4)cc(OC)c1O [ETOPOSIDE]
IC50 ([7]; Homo sapiens, MCF-10A, 48 h): 12.2 µM
IC50 (T47D; Homo sapiens, T47D, 48 h): 2.57 µM
IC50 ([17]; Homo sapiens, HCT-15, 48 h): 9.45 µM

Compound: c1csc(-c2cc3ccccc3c(N3CCCCC3)n2)c1
IC50 (T47D; t47d): 7.26 µM
IC50 ([17]; hct-15): 1.04 µM

Compound: Cc1ccc2c(N3CCN(C)CC3)nc(-c3cccs3)cc2c1
IC50 ([7]; Homo sapiens, MCF-10A, 48 h): 13.3 µM
IC50 (T47D; Homo sapiens, T47D, 48 h): 9.35 µM
IC50 (DU-145; Homo sapiens, DU-145, 48 h): 33 µM
IC50 ([17]; hct-15): 4.37 µM

Compound: Cc1ccc2c(N3CCOCC3)nc(-c3cccs3)cc2c1 [listing 1 of 2 here]
IC50 ([7]; mcf-10a): > 50 µM
IC50 (T47D; Homo sapiens, T47D, 48 h): 6.76 µM
IC50 (DU-145; Homo sapiens, DU-145, 48 h): > 50 µM
IC50 ([17]; Homo sapiens, HCT-15, 48 h): 7.58 µM

Compound: Cc1ccc2cc(-c3cccs3)nc(N3CCCCC3)c2c1
IC50 (T47D; t47d): 3.02 µM
IC50 ([17]; hct-15): 0.89 µM

Compound: CN1CCN(c2nc(-c3cccs3)cc3ccccc23)CC1 [listing 1 of 2 here]
IC50 ([7]; mcf-10a): 38.8 µM
IC50 (T47D; t47d): 16.1 µM
IC50 (DU-145; du-145): 44.5 µM
IC50 ([17]; hct-15): 7.9 µM

Compound: Cc1ccc2c(N3CCOCC3)nc(-c3cccs3)cc2c1 [listing 2 of 2 here]
IC50 ([7]; Homo sapiens, MCF-10A, 48 h): 48.7 µM
IC50 (T47D; t47d): 7.88 µM
IC50 ([17]; hct-15): 7.79 µM

inhibition [18]: 4.8%
inhibition [19]: 2.1%
Compound: Cc1cccc2c(N=[N+]=[N-])nc(-c3cccs3)cc12
IC50 ([7]; Homo sapiens, MCF-10A, 48 h): > 50 µM
IC50 (T47D; Homo sapiens, T47D, 48 h): > 50 µM
IC50 (DU-145; Homo sapiens, DU-145, 48 h): > 50 µM
IC50 ([17]; Homo sapiens, HCT-15, 48 h): > 50 µM

Compound: CCN1CCN(c2nc(-c3cccs3)cc3ccc(C)cc23)CC1
IC50 ([7]; Homo sapiens, MCF-10A, 48 h): 42.9 µM
IC50 (T47D; Homo sapiens, T47D, 48 h): 2.84 µM
IC50 (DU-145; du-145): 31.1 µM
IC50 ([17]; hct-15): 7.71 µM

inhibition [18]: 3.2% and 9.1%
inhibition [19]: 2.6% and 15%
Compound: CCN1CCN(c2nc(-c3cccs3)cc3ccccc23)CC1

Compound: CC[C@@]1(O)C(=O)OCc2c1cc1n(c2=O)Cc2cc3ccccc3nc2-1 [CAMPTOTHECIN]
IC50 ([7]; Homo sapiens, MCF-10A, 48 h): 0.27 µM
IC50 (T47D; Homo sapiens, T47D, 48 h): 0.28 µM
IC50 (DU-145; Homo sapiens, DU-145, 48 h): 4.01 µM
IC50 ([17]; Homo sapiens, HCT-15, 48 h): 10.1 µM

inhibition [18]: 0%
inhibition [19]: 80.8% and 97.5%
Compound: CN1CCN(c2nc(-c3cccs3)cc3ccccc23)CC1 [listing 2 of 2 here]
